Test results: PubChem BioAssay AID463079 (The Scripps Research Institute Molecular Screening Center, 2010)
About 2,000 (0.61%) of roughly 330,000 compounds were called active.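 Rule for the calls: active = inhibition above that plate's mean sample inhibition plus 3 SD (cut at about 26% in these data); inactive = the rest.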 This excerpt belongs to a sample that is enriched for actives.

assay: nonselective Gq signaling inhibition in CHO cells – cell-based, fluorescence, Fluo-8 calcium dye, counter-screen for OX1R antagonist project, primary screen (AID 463079); settings: parental CHO-K1, ATP-induced calcium, Fluo-8 fluorescence; at 5.6 µM; active compounds read high;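 note: 0% = ATP-challenged DMSO wells and 100% = DMSO wells without ATP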
In short: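 Test system: untransfected parental CHO cell line. Compound: one dose, 5.6 µM nominal. Detection: intracellular calcium via Fluo-8 no-wash fluorescent dye. Measure: % inhibition. Benchmarks: ATP-challenged DMSO wells low, unchallenged DMSO wells high.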

SMILES | inhibition
CS(=O)(=O)N(CC(=O)Nc1ccc(Cl)c(Cl)c1)C1CCCCC1 | -5.86% (inactive)
Cc1ccc(S(=O)(=O)N2CCN(C(=O)COC(=O)c3c(C)noc3C)CC2)c(C)c1 | -5.91% (inactive)
Cc1cc(C)cc(OCC(=O)Nc2ccc(S(=O)(=O)Nc3ccccn3)cc2)c1 | 2.04% (inactive)
COC(=O)[C@@H]1C[C@@]2(O)[C@H](O)[C@H](O)[C@H](O)C[C@H]2N1Cc1ccc(C)s1 | 2.13% (inactive)
COc1ccc(-c2cnc(SCCNC(=O)c3ccc4c(c3)OCO4)[nH]2)cc1 | -9.72% (inactive)
CC1=C/C(=N\OS(=O)(=O)c2ccccc2)C=CC1=O | 46% (active)
CN1CCN(C(=O)N2c3ccccc3CCc3ccccc32)CC1 | -14.7% (inactive)
COc1ccc(S(=O)(=O)N2CCN(c3ncnc4c(-c5ccccc5)nsc34)CC2)cc1 | -9.64% (inactive)
CCc1ccc2ncc(C(=O)c3ccccc3)c(N3CCOCC3)c2c1 | -4.24% (inactive)
Cc1ccc(NC(=O)CN(C)CC(=O)Nc2cccc(F)c2)cc1[N+](=O)[O-] | 68.4% (active)
C[C@@H](NC(=O)OC(C)(C)C)c1nnc(S(=O)(=O)Cc2ccccc2)o1 | 51.1% (active)
CC(C)Cc1cc(C(=O)Nc2cc(Br)ccc2O)no1 | 43% (active)
COc1cc(C(=O)N2C(=O)c3cccc(N)c3C2=O)cc(OC)c1OC | -9.7% (inactive)
O=c1c2ccccc2nc2n1C(CSc1ccc(F)cc1)CN2 (stereo unspecified) | -3.49% (inactive)
CCC(C(=O)Nc1ccc(C(C)C)cc1)c1ccccc1 (stereo unspecified) | 54% (active)
COc1ccc(/C=C/C(=O)Nc2c(C)nn(C)c2C)cc1COc1ccc(Br)cc1 | 13.3% (inactive)
COc1ccc(N2CCC(CNC(=S)Nc3c(C)cccc3C)C2)cc1 (stereo unspecified) | -5.49% (inactive)
CC[C@]1(C(=O)OC)[C@H]2C(=O)N(Cc3ccccc3)C(=O)[C@H]2[C@H]2CN=C(SCc3ccc(Cl)cc3)N21 | -19.6% (inactive)
Cc1nc(-c2ccc(F)cc2)c(CC(=O)Nc2cccc(S(=O)(=O)N3CCOCC3)c2)s1 | -17.7% (inactive)
Cc1cc(C(=O)NC2CC(C)(C)Cc3c2cnn3-c2ccccc2)n[nH]1 (stereo unspecified) | -10.2% (inactive)
CC(=O)c1c(C)[nH]c(C(=O)COC(=O)c2cccc(S(=O)(=O)N(C)c3ccccc3)c2)c1C | 74.8% (active)
CC(c1ccccn1)N(C)C(=O)c1ccc2nc(Cc3cccc(Cl)c3)oc2c1 (stereo unspecified) | -18.4% (inactive)
OCC[C@H]1C[C@@H](O)[C@H](O)[C@@]2(OCCc3ccccc32)O1 | -2.14% (inactive)

SMILES | inhibition
COc1ccccc1N1CCN(C(=O)CSc2ncnc3c2cnn3-c2ccc(C)c(C)c2)CC1 | -14.4% (inactive)
c1ccc(CN=C2Nc3ccccc3CS2)nc1 | -13.6% (inactive)
Cc1cc(OCCCN2CCN(Cc3ccccc3)CC2)ccc1[N+](=O)[O-] | 18.6% (inactive)
NNC(=O)CNC(c1ccccc1)c1cc(Cl)ccc1NC(=O)c1ccccc1 (stereo unspecified) | -31.4% (inactive)
CCS(=O)(=O)c1ccc(O)c(NC(=O)COc2ccc(Cl)cc2)c1 | -4.26% (inactive)
CCC(C)NC(=O)C1c2ccccc2Oc2ccccc21 (stereo unspecified) | -11.6% (inactive)
COc1ccc(NC2CCCN(C(=O)c3ccncc3)C2)cc1 (stereo unspecified) | -8.33% (inactive)
O=[N+]([O-])/C=C/c1ccc2c(ccn2Cc2ccccc2)c1 | 42% (active)
CC(=O)c1c(C)[nH]c(C(=O)OCC(=O)Nc2sc3c(c2C#N)CCCC3)c1C | 33.6% (active)
CN(C)CCCNC(=S)N1CCN(c2nc(-c3ccccc3)cs2)CC1 | -5.41% (inactive)
Cc1cccc(NC(=S)NCCc2ccc(F)cc2)c1C | -8.34% (inactive)
COC(=O)c1ccccc1Sc1c(/C=N/OCc2ccc(Cl)cc2)c(C(F)(F)F)nn1C | -7.11% (inactive)
CCOCc1nnc(NC(=O)CCS(=O)(=O)Cc2ccccc2)s1 | 3.73% (inactive)
Cc1nc(CNS(=O)(=O)c2cc([N+](=O)[O-])ccc2C)cs1 | -14.4% (inactive)
O=C(NCCC(=O)N1O[C@@H]2C=C[C@H]1C2)OCC1c2ccccc2-c2ccccc21 | -10.5% (inactive)
CC(C)c1cc(C(N)=O)c(NC(=O)c2cccc(COc3ccc(Br)cc3)c2)s1 | -12.5% (inactive)
CCOC(=O)Cn1c(-c2cccnc2Cl)nc2ccccc21 | 6.66% (inactive)
COc1cccc(CC(=O)Nc2nc(-c3ccc(OC)c(OC)c3)cs2)c1 | 50.6% (active)
CCCc1ccc(-c2csc(NC(=O)Cc3cccs3)n2)cc1 | -13.1% (inactive)
CCN(CC)c1ccc(/C=N/NC(=O)c2cnccn2)c(O)c1 | 43.5% (active)
COc1ccc(CNc2nccs2)cc1 | -0.35% (inactive)
Cc1cccn2cc(-c3cccc(S(=O)(=O)N4CCCCC4)c3)nc12 | -20.2% (inactive)
Cc1cc(C(=O)O)c(S(C)(=O)=O)s1 | -2.26% (inactive)

SMILES | inhibition
CCOC(=O)N1CCN(C(=O)C2CCN(S(=O)(=O)c3cc(Cl)ccc3OCC)CC2)CC1 | -9.79% (inactive)
Cc1ccc(OCC(=O)Nc2ccccc2C(=O)NC2CC2)cc1 | -12.7% (inactive)
Cc1cc(C)n(CCC(=O)N2CCN(S(=O)(=O)c3ccc(C)c(C)c3)CC2)n1 | -19% (inactive)
CN(C(=O)CN(CCO)CC(=O)N(C)C(C)(C)Cc1ccccc1)C(C)(C)Cc1ccccc1 | 52.8% (active)
Cc1nnc(C)c2c(C)n(N)c(C)c12 | 4.12% (inactive)
COc1ccc(C(=O)COC(=O)c2c(C)noc2C)cc1Cl | -10.6% (inactive)
CC(NS(=O)(=O)c1ccccc1)c1n[nH]c(=S)n1-c1ccccc1 (stereo unspecified) | 9.34% (inactive)
CCC(=C/c1sc2ccc3ccccc3c2[n+]1C)/C=C1\Sc2ccc3ccccc3c2N1C | 79.9% (active)
CCOc1ccc(NS(=O)(=O)c2ccc(C)c(C(N)=O)c2)cc1 | -5.42% (inactive)
CN(C)S(=O)(=O)N1CCN(c2ccc([N+](=O)[O-])cc2)CC1 | 29% (active)
Cc1ccc2cc(CCNC(=O)c3ccc4c(c3)OCO4)c(=O)[nH]c2c1 | -18% (inactive)
Cc1ccc(S(=O)(=O)N2CCN(c3ncnc4ccccc34)CC2)cc1 | 0.84% (inactive)
CC(C(=O)c1ccc(-c2ccccc2)cc1)[n+]1cccc(Br)c1 (stereo unspecified) | -2.14% (inactive)
COc1ccc(CCNC(=O)COc2ccc3c(c2)OCO3)cc1 | -4.78% (inactive)
CCC(C)(C)NC(=O)C1c2ccccc2Oc2ccccc21 | 41.2% (active)
Cc1ccc(-c2nnn(CC(=O)N(CCO)C(C(=O)NC(C)(C)C)c3ccncc3)n2)cc1 (stereo unspecified) | -17.6% (inactive)
O=C(NCCc1ccc(Cl)cc1Cl)c1cc([N+](=O)[O-])c[nH]c1=O | 26.2% (active)
CC1(C)C2CCC1(C)C(OC(=O)CCn1ccnc1)C2 (stereo unspecified) | -13.9% (inactive)
O=S(=O)(c1ccc(Cl)s1)N1CCC2(CC1)OCCO2 | -9.61% (inactive)
CSC1=NC2(C)CCCCC2C12C=CC(=O)C=C2 (stereo unspecified) | -8.36% (inactive)
CC(=O)Nc1ccccc1Sc1ccc2c3c(cccc13)C(=O)N(c1ccc(C)cc1)C2=O | -4.4% (inactive)
COC(=O)CNS(=O)(=O)c1ccc(OC)cc1 | 4.49% (inactive)
C=CCSc1nsc(NC(=O)Nc2cccc(C(C)=O)c2)n1 | 46.6% (active)

SMILES | inhibition
CCSc1nc(=S)n(CC)c(C)c1C(C)=O | -1.19% (inactive)
CN1CCc2nc(SC(C(=O)O)c3ccccc3)c(C#N)c(-c3cccs3)c2C1 (stereo unspecified) | -2.58% (inactive)
O=C(C1CC(=O)N(c2ccc(F)cc2)C1)N1CCN(c2ccccc2)CC1 (stereo unspecified) | -3.64% (inactive)
O=C(c1cc(COc2ccc(F)c(F)c2)on1)N1CCOCC1 | -5.07% (inactive)
CC(=O)c1c(C)[nH]c(C(=O)COc2ccc3c(C)cc(=O)oc3c2)c1C | 1.48% (inactive)
Oc1ccccc1CN1CCN(C(c2ccccc2)c2ccccc2)CC1 | -33.9% (inactive)
CCOC(=O)Cc1cc(=O)[nH]c(=O)[nH]1 | -1.68% (inactive)
COc1cc(/C(=C/c2ccccc2)c2ccccc2)c2c(c1)oc1ccccc12 | -12.8% (inactive)
O=C(Cc1c(F)cccc1Cl)Nc1ncc([N+](=O)[O-])s1 | 3.65% (inactive)
Cc1ccc(C)c(S(=O)(=O)N2CCN(c3ncnc4sccc34)CC2)c1 | 62.3% (active)
CCOC(=O)C1=C(C)N(C[C@@H]2CC[C@@H](Cc3ccc(-c4ccccc4)cc3)O2)C(=O)NC1c1ccc([N+](=O)[O-])cc1 (stereo partly specified) | -13.7% (inactive)
O=C(NCC1CCCO1)/C(=C/c1ccc(Cl)cc1)NC(=O)c1ccccc1 (stereo unspecified) | -2.9% (inactive)
COc1cc(C(=O)N2CCN(C/C=C/c3ccccc3)CC2)cc(OC)c1C | -10.8% (inactive)
COc1cc(OC)c(-n2cc(-c3ccc(Cl)cc3)[nH]c2=O)cc1Cl | 39.3% (active)
O=c1cnnc(Nc2ccccc2)[nH]1 | -11.1% (inactive)
CCn1c(CSCc2c(Cl)cccc2Cl)n[nH]c1=S | 4.32% (inactive)
O=[N+]([O-])c1c(NCCO)cc(Sc2nc3ccccc3s2)c2nonc12 | 77.3% (active)
Cc1ccc(S(=O)(=O)NC(=O)Nc2nc(-c3ccc(F)c(F)c3)cs2)cc1 | 13.3% (inactive)
COc1ccc(S(=O)(=O)Nc2cccnc2)c(Cl)c1Cl | -1.47% (inactive)
CC[C@]12c3[nH]c4ccc(Cl)cc4c3CCN1C(=O)[C@@H](CC(=O)NCCCOC)C[C@@H]2C(=O)N1CCN(C(=O)C2CC2)CC1 | -12.5% (inactive)
COc1cccc(OC)c1C(=O)N1CCN(Cc2cccnc2)CC1 | 2.69% (inactive)
COc1cccc(OCc2nnc3n2N=C(c2ccccc2)C(CC(=O)O)S3)c1 (stereo unspecified) | -2.16% (inactive)
